# Measurements as given in ChEMBL document CHEMBL1806459, “Discovery of N-(1-ethylpropyl)-[3-methoxy-5-(2-methoxy-4-trifluoromethoxyphenyl)-6-methyl-pyrazin-2-yl]amine 59 (NGD 98-2): an orally active corticotropin releasing factor-1 (CRF-1) receptor antagonist” (J Med Chem, 2011).
# pKi: −log10 of the molar value.
# Test system: not listed separately
# Experiment: Half life in rat microsomes
# Assay type: ADME, Microsome
# Method in brief: (§1)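 Stability in human or rat liver microsomes; half-life (T1/2, min) of compound turnover reported.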
row,half-life [min],SMILES
1,4.3,CCc1nc(-c2ccc(OC)cc2C(F)(F)F)c(CC)nc1NC(CC)CC
2,3.2,CCC(CC)Nc1nc(C)c(-c2ccc(Cl)cc2Cl)nc1C
3,5.9,CCc1nc(-c2ccc(OC)cc2O)c(CC)nc1NC(CC)CC
4,< 1,CCc1nc(-c2ccc(Cl)cc2Cl)c(CC)nc1NC(C)CN(C)C (stereo not given)
5,< 1,CCc1nc(-c2cnc(C)cc2N(C)C)c(CC)nc1NC(CC)CC
6,2.5,CCc1nc(-c2ccc(Cl)cc2Cl)c(CC)nc1NC(C1CC1)C1CC1
7,2.5,CCc1nc(-c2ccc(Cl)cc2Cl)c(CC)nc1CC(CC)CC
8,47,CCOc1ccc(-c2nc(OC)c(NC(CC)CC)nc2C)c(Cl)c1
9,11,CCc1nc(-c2ccc(Cl)cc2Cl)c(OC)nc1NC(CC)CC
10,< 1,CCc1nc(N(CCOC)CCOC)c(CC)nc1-c1ccc(Cl)cc1Cl
11,< 1,CCc1nc(-c2cnc(OC)nc2OC)c(CC)nc1NC(CC)CC
12,2.5,CCC(CC)Nc1nc(OC)c(-c2ccc(Cl)cc2Cl)nc1OC
13,< 1,CCCN(CCN(C)C)c1nc(CC)c(-c2ccc(Cl)cc2Cl)nc1CC
14,120,CCC(CC)Nc1nc(C)c(-c2ccc(C(F)(F)F)cc2OC)nc1OC
15,< 1,CCc1nc(NC(CC)CC)c(Cl)nc1-c1ccc(Cl)cc1Cl
16,4.2,CCc1nc(-c2ccc(Cl)cc2Cl)c(C)nc1NC(CC)CC
17,17,CCc1nc(-c2ccc(OC(F)F)cc2Cl)c(OC)nc1NC(CC)CC
18,11,CCc1nc(NC(CC)CC)c(C)nc1-c1ccc(Cl)cc1Cl

# Biological target: T1, Corticotropin-releasing factor receptor 1 (Homo sapiens, UniProt P34998)
# T1 sequence (P34998 whole entry): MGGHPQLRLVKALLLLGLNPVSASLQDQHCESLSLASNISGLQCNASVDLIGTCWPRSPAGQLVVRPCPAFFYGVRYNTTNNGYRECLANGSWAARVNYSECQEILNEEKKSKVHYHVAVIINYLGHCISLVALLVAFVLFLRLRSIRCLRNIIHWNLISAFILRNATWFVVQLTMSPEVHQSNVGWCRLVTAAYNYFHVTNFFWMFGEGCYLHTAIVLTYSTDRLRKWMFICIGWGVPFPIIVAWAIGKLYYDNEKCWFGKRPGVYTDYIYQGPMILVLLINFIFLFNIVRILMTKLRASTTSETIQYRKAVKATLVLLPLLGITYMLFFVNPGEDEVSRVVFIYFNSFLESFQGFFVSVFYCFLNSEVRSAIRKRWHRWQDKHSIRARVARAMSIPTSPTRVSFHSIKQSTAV
# Experiment: Displacement of [125I]-sauvagine from human CRF-1 receptor expressed in human IMR-32 cells after 2 hrs by scintillation counting
# Assay type: cell-based
# Method in brief: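 Competition binding against 125I-sauvagine on membrane preparations from IMR-32 human neuroblastoma cells, which express CRF-1 endogenously. Modified from a published method.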
row,pKi,SMILES
1,6.26,CCc1nc(NC(CC)CC)cnc1-c1ccc(Cl)cc1Cl
2,8.37,CCC(CC)Nc1nc(C)c(-c2ccc(Cl)cc2Cl)nc1OC
3,8.23,CCc1nc(NC(CC)CC)c(OC)nc1-c1ccc(Cl)cc1Cl
4,8.96,CCc1nc(-c2ccc(OC)cc2Cl)c(OC)nc1NC(CC)CC
5,8.36,CCc1nc(-c2ccc(OC)cc2C(F)(F)F)c(CC)nc1NC(CC)CC
6,8.11,CCOc1ccc(-c2nc(CC)c(NC(CC)CC)nc2CC)c(OC)c1
7,8.25,CCc1nc(-c2ccc(C(F)(F)F)cc2OC)c(CC)nc1NC(CC)CC
8,7.57,CCC(CC)Nc1nc(C)c(-c2ccc(Cl)cc2Cl)nc1C
9,5.93,CCc1nc(-c2ccc(OC)cc2O)c(CC)nc1NC(CC)CC
10,7.92,CCc1nc(NC(CC)CC)c(I)nc1-c1ccc(Cl)cc1Cl
11,6.31,CCc1nc(-c2ccc(Cl)cc2Cl)c(CC)nc1NC(C)CN(C)C (stereo not given)
12,8.12,CCc1nc(-c2cnc(C)cc2N(C)C)c(CC)nc1NC(CC)CC
13,8.43,CCc1nc(-c2ccc(Cl)cc2Cl)c(CC)nc1NC(C1CC1)C1CC1
14,7.17,CCc1nc(-c2ccc(Cl)cc2Cl)c(CC)nc1CC(CC)CC
15,8.23,CCOc1ccc(-c2nc(OC)c(NC(CC)CC)nc2C)c(Cl)c1
16,8.10,CCc1nc(-c2ccc(Cl)cc2Cl)c(OC)nc1NC(CC)CC
17,6.89,CCc1nc(N(CCOC)CCOC)c(CC)nc1-c1ccc(Cl)cc1Cl
18,7.76,CCc1nc(-c2cnc(OC)nc2OC)c(CC)nc1NC(CC)CC
19,8.08,CCC(CC)Nc1nc(OC)c(-c2ccc(Cl)cc2Cl)nc1OC
20,5.81,CCCN(CCN(C)C)c1nc(CC)c(-c2ccc(Cl)cc2Cl)nc1CC
21,8.89,CCC(CC)Nc1nc(C)c(-c2ccc(C(F)(F)F)cc2OC)nc1OC
22,7.15,CCc1nc(NC(CC)CC)c(Cl)nc1-c1ccc(Cl)cc1Cl
23,8.07,CCc1nc(-c2ccc(Cl)cc2Cl)c(C)nc1NC(CC)CC
24,8.60,CCc1nc(-c2ccc(OC(F)F)cc2Cl)c(OC)nc1NC(CC)CC
25,7.27,CCc1nc(NC(CC)CC)c(C)nc1-c1ccc(Cl)cc1Cl

# Test system: not listed separately
# Experiment: Half life in human microsomes
# Assay type: ADME, Microsome
# Method in brief: as §1
row,half-life [min],SMILES
1,28,CCc1nc(NC(CC)CC)cnc1-c1ccc(Cl)cc1Cl
2,35,CCc1nc(NC(CC)CC)c(OC)nc1-c1ccc(Cl)cc1Cl
3,120,CCc1nc(-c2ccc(OC)cc2Cl)c(OC)nc1NC(CC)CC
4,12,CCc1nc(-c2ccc(OC)cc2C(F)(F)F)c(CC)nc1NC(CC)CC
5,11,CCc1nc(-c2ccc(C(F)(F)F)cc2OC)c(CC)nc1NC(CC)CC
6,29,CCC(CC)Nc1nc(C)c(-c2ccc(Cl)cc2Cl)nc1C
7,18,CCc1nc(-c2ccc(OC)cc2O)c(CC)nc1NC(CC)CC
8,7,CCc1nc(-c2ccc(Cl)cc2Cl)c(CC)nc1NC(C)CN(C)C (stereo not given)
9,7,CCc1nc(-c2cnc(C)cc2N(C)C)c(CC)nc1NC(CC)CC
10,11,CCc1nc(-c2ccc(Cl)cc2Cl)c(CC)nc1NC(C1CC1)C1CC1
11,13,CCc1nc(-c2ccc(Cl)cc2Cl)c(CC)nc1CC(CC)CC
12,120,CCOc1ccc(-c2nc(OC)c(NC(CC)CC)nc2C)c(Cl)c1
13,42,CCc1nc(-c2ccc(Cl)cc2Cl)c(OC)nc1NC(CC)CC
14,2,CCc1nc(N(CCOC)CCOC)c(CC)nc1-c1ccc(Cl)cc1Cl
15,7,CCc1nc(-c2cnc(OC)nc2OC)c(CC)nc1NC(CC)CC
16,16,CCC(CC)Nc1nc(OC)c(-c2ccc(Cl)cc2Cl)nc1OC
17,5,CCCN(CCN(C)C)c1nc(CC)c(-c2ccc(Cl)cc2Cl)nc1CC
18,120,CCC(CC)Nc1nc(C)c(-c2ccc(C(F)(F)F)cc2OC)nc1OC
19,10,CCc1nc(NC(CC)CC)c(Cl)nc1-c1ccc(Cl)cc1Cl
20,18,CCc1nc(-c2ccc(Cl)cc2Cl)c(C)nc1NC(CC)CC
21,120,CCc1nc(-c2ccc(OC(F)F)cc2Cl)c(OC)nc1NC(CC)CC
22,27,CCc1nc(NC(CC)CC)c(C)nc1-c1ccc(Cl)cc1Cl
